From ChEMBL document CHEMBL2163238, “Design, synthesis, and biological evaluation of N-alkylated deoxynojirimycin (DNJ) derivatives for the treatment of dengue virus infection” (J Med Chem, 2012)
In brackets after ≈: the same amount, converted by molar mass. Activity calls are given as the source filed them. No cut-off for these calls is given here.

Experiments:
[1] = Metabolic stability in mouse liver microsomes at 60 mins; format: ADME, Microsome; settings: read-out: Stability
[2] = Plasma protein binding in mouse plasma; format: ADME, cell-free; settings: read-out: PPB (converted)
In short: (§1)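 Binding of compound to human, rat or mouse plasma protein, reported as % bound.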

[3] = Aqueous solubility in PBS at pH 7.4; format: physicochemical; settings: buffer
[4] = Cytotoxicity against BHK cells assessed as cell viability by MTT assay; format: cell-based, Mesocricetus auratus; settings: hamster
[5] = Plasma protein binding in human plasma; format: ADME, cell-free; settings: read-out: PPB (converted); in short: as §1
[6] = Oral bioavailability in Sprague-Dawley rat at 25 mg/kg; format: ADME, organism-based; settings: in vivo
CYP3A4 [7] = molecular target: T1, CYP3A4 (Homo sapiens, UniProt P08684); test: (§2) Inhibition of human CYP3A4 using testosterone as substrate at 10 uM; format: ADME; settings: probe testosterone
In short: (§3)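 Inhibition of CYP isoforms with compound at 10 μM, reported as % inhibition. CYP3A4 run with midazolam or testosterone as substrate.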

CYP1A2 = molecular target: T2, CYP1A2 (Homo sapiens, UniProt P05177); test: Inhibition of human CYP1A2 at 10 uM; format: ADME; in short: as §3
T2 sequence (P05177 whole entry): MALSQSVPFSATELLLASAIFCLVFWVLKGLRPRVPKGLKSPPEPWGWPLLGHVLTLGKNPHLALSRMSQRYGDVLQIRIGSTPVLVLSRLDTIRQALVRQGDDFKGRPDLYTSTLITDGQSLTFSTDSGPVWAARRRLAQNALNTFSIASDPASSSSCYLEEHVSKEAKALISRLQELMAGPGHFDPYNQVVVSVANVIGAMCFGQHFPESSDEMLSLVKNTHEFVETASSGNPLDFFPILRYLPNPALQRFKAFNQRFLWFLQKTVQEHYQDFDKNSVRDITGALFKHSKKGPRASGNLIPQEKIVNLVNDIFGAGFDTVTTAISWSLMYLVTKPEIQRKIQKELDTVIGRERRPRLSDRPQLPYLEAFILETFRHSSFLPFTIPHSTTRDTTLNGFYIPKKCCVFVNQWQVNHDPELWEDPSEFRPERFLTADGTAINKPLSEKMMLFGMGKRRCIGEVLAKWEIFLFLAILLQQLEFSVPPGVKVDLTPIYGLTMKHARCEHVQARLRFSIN

[8] = Plasma protein binding in rat plasma; format: ADME, cell-free; settings: read-out: PPB (converted); in short: as §1
CYP2C19 = CYP2C19 (Homo sapiens, UniProt P33261); test: Inhibition of human CYP2C19 at 10 uM; format: ADME; in short: as §3
CYP2C9 = CYP2C9 (Homo sapiens, UniProt P11712); test: Inhibition of human CYP2C9 at 10 uM; format: ADME
In short: (§4)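 Inhibition of CYP isoforms by compounds tested at 10 μM, given as percent inhibition; contract in vitro ADME panel.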

MDBK = test: Competitive inhibition of endoplasmic reticulum-resident alpha-glucosidase in MDBK cells infected with 1 MOI BVDV assessed as decrease in viral E2 protein mobility at 0.8 to 100 uM after 24 hrs by Western blotting; format: cell-based; settings: Bos taurus
In short: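 MDBK cells infected with BVDV at MOI 1 for 1 h, then compounds at 0.8, 4.0, 20 and 100 μM. Cells lysed in Laemmli buffer, run on 12% polyacrylamide gel and transferred to nitrocellulose. BVDV E2 mobility probed with monoclonal WB166 and β-actin detected in parallel. IR-dye secondary antibody, Odyssey imaging.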

[9] = Metabolic stability in rat liver microsomes at 60 mins; format: ADME, Microsome; settings: read-out: Stability
CYP3A4 [10] = molecular target: T1, CYP3A4; test: Inhibition of human CYP3A4 using midazolam as substrate at 10 uM; format: ADME; settings: probe midazolam; in short: as §3
dengue virus type 2 = test: Antiviral activity against 0.01 MOI DENV-2 NGC infected in BHK cells assessed as reduction in viral titer after 48 hrs; format: functional, organism-based
In short: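 BHK cells infected with DENV-2 New Guinea C at MOI 0.01 for 1 h. Inoculum removed, then compounds at 0.1–100 μM for 48 h at 37 °C. Supernatants titrated on Vero monolayers as 10-fold dilutions under 0.5% methylcellulose for 3–5 days. Foci detected by 4G2 immunostaining or crystal violet plaques. EC50 from dose–response curves, mean of 3 independent experiments.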

[11] = Metabolic stability in human liver microsomes at 60 mins; format: ADME, Microsome; settings: read-out: Stability
[12] = Antiviral activity against 1 MOI BVDV NADL infected in MDBK cells assessed as reduction in viral titer after 22 hrs; format: functional, cell-based, Bovine viral diarrhea virus 1-NADL; settings: Bovine viral diarrhea virus isolates and strains, MDBK, 22 h
In short: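 MDBK cells (2×10^5) infected 24 h after seeding with BVDV NADL at MOI 1, with 1 h adsorption at 37 °C. Washed, then compounds at 0.1–100 μM. Media harvested 22 h post-infection and plaque-titrated on MDBK under 1% methylcellulose for 3 days. Plaques counted directly or after neutral red staining. EC50 from dose–response curves, mean of 3 independent experiments.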

CYP2D6 = CYP2D6 (Homo sapiens, UniProt P10635); test: Inhibition of human CYP2D6 at 10 uM; format: ADME; in short: as §4
[13] = Cytotoxicity against MDBK cells assessed as cell viability by MTT assay; format: cell-based, Bos taurus; settings: cattle
Dengue virus = test: Antiviral activity against 0.01 MOI DENV infected in human Huh7.5 cells assessed as reduction in viral […] protein level at 0.1 to 100 uM after 2 days by Western blotting; format: functional, organism-based; settings: Huh-7
[14] = Aqueous solubility in PBS at pH 4; format: physicochemical; settings: buffer
[15] = Cytotoxicity against human Huh7.5 cells assessed as cell viability by DRAQ5 and Sapphire 700 staining; settings: huh-7
Rattus norvegicus [16] = test: Acute toxicity in Sprague-Dawley rat assessed as mortality at 25 to 200 mg/kg, po after 7 days; format: organism-based; set-up: dose 25-200 mg/kg, route oral; settings: in vivo, 168 h
[17] = Volume of distribution in Sprague-Dawley rat at 5 mg/kg, iv; format: ADME, organism-based; set-up: dose 5 mg/kg, route intravenous; settings: in vivo
Rattus norvegicus [18] = test: Volume of distribution in Sprague-Dawley rat at 25 mg/kg, po; format: ADME, organism-based; set-up: dose 25 mg/kg, route oral; settings: in vivo
[19] = Plasma half life in Sprague-Dawley rat at 5 mg/kg, iv; format: ADME, organism-based; set-up: dose 5 mg/kg, route intravenous
Rattus norvegicus [20] = test: Acute toxicity in Sprague-Dawley rat assessed as occurrence of diarrhea at 200 mg/kg, po measured at 1 to 2 days; format: organism-based; set-up: dose 200 mg/kg, route oral; settings: in vivo
In short: (§5)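 Single oral dose (25, 50, 100 or 200 mg/kg, or vehicle) given to 10-week-old male rats, 2 per group. Compound dissolved at 20 mM in PBS with 10% Solutol HS15, shaken 6 h at 37 °C. Animals observed 7 days for clinical signs, body weight and food consumption, then sacrificed on day 8.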

Rattus norvegicus [21] = test: Acute toxicity in Sprague-Dawley rat assessed as body weight loss at 25 to 200 mg/kg, po after 7 days; format: organism-based; set-up: dose 25-200 mg/kg, route oral; settings: in vivo, 168 h; in short: as §5
Rattus norvegicus [22] = test: Acute toxicity in Sprague-Dawley rat assessed as occurrence of soft feces at 50 to 100 mg/kg, po measured at 1 to 2 days; format: organism-based; set-up: route oral; settings: in vivo; in short: as §5
in vivo = settings: Sprague-Dawley, rat, po, 25 mg/kg
[23] = Selectivity index, ratio of CC50 for MDBK cells to EC50 for BVDV NADL infected in MDBK cells
In short: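 MDBK cells infected with BVDV NADL at MOI 1, 1 h at 37 °C, washed, then compounds at 0.1–100 μM. Media harvested at 22 h, plaque-titrated on MDBK under 1% methylcellulose for 3 days, neutral red or direct count. EC50 from yield curves; MTT CC50 in uninfected MDBK; SI = CC50/EC50.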

[24] = Selectivity index, ratio of CC50 for BHK cells to EC50 for DENV-2 NGC infected in BHK cells
In short: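 BHK cells infected with DENV-2 New Guinea C at MOI 0.01 for 1 h, then compounds at 0.1–100 μM for 48 h at 37 °C. Supernatant titrated on Vero cells under 0.5% methylcellulose, 3–5 days; foci by 4G2 immunostaining or crystal violet plaques. EC50 from yield curves; MTT CC50 in uninfected BHK; SI = CC50/EC50.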

Cytochrome P450 3A4 = Cytochrome P450 3A4 (Homo sapiens, UniProt P08684); test: as §2; format: ADME; settings: 10 µM; in short: as §3
Cytochrome P450 3A4, sequence (P08684 whole entry): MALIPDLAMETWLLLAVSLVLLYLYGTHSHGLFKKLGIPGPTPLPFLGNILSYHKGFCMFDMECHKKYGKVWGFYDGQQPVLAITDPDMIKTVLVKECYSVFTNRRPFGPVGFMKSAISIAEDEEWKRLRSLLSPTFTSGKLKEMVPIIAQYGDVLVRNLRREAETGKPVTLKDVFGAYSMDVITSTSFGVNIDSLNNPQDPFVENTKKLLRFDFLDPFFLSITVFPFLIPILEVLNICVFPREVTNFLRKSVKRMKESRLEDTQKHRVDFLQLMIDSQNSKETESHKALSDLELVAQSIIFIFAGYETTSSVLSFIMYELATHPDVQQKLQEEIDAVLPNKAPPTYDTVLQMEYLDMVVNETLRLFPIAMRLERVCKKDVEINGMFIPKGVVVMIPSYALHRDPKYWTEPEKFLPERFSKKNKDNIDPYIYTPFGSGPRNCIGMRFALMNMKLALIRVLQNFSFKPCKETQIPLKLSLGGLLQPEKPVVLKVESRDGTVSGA

T1 sequence (P08684 whole entry, canonical isoform): as the sequence (P08684 whole entry) above
CYP2C19, sequence (P33261 whole entry): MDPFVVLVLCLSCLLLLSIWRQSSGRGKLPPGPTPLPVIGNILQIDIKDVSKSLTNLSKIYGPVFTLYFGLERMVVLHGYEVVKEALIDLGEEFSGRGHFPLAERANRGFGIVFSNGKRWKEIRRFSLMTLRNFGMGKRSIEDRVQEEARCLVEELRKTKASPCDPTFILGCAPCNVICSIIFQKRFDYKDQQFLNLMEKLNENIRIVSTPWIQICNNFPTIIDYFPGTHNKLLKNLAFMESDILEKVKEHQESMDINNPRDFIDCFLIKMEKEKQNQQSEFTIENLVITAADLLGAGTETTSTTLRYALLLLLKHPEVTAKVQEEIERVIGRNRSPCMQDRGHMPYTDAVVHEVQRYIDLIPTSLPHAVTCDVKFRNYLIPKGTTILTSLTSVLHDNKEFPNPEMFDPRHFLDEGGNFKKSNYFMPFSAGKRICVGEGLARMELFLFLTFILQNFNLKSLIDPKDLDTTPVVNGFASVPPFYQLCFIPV
CYP2C9, sequence (P11712 whole entry, canonical isoform): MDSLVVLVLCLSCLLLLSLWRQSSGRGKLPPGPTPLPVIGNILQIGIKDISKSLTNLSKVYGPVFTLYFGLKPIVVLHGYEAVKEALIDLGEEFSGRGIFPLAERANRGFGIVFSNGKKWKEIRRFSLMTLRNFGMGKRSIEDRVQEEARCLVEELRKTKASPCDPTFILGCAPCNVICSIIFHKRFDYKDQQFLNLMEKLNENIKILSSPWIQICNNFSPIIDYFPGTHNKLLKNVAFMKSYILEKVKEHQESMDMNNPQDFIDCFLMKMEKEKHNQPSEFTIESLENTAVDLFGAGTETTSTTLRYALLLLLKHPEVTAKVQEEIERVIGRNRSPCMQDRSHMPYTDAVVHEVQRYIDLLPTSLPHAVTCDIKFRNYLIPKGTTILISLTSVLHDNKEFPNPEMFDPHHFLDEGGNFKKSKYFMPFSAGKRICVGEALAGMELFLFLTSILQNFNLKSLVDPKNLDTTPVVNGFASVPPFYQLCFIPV
CYP2D6, sequence (P10635 whole entry): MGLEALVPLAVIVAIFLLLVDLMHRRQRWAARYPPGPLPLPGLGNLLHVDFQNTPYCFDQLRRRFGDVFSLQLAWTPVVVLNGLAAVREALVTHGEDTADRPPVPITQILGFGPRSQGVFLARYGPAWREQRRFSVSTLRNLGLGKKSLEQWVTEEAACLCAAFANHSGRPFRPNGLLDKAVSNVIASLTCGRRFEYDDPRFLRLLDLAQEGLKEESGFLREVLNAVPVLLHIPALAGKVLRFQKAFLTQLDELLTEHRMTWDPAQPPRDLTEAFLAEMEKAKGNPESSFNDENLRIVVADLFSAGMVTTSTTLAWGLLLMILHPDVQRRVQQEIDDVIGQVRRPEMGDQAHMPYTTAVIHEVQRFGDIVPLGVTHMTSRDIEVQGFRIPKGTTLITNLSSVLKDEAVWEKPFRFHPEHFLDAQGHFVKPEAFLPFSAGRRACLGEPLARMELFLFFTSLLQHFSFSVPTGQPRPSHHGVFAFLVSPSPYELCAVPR

SMILES | remaining at 1 h [1] [%] | fraction unbound [2] | solubility [3] [µM] | CC50 [4] [nM] | fraction unbound [5] | inhibition at 10 µM (CYP1A2) [%] | fraction unbound [8] | inhibition at 10 µM (CYP2C19) [%] | inhibition at 10 µM (CYP2C9) [%] | remaining at 1 h [9] [%] | inhibition at 10 µM (CYP3A4 [10]) [%] | Activity (dengue virus type 2) | EC50 (dengue virus type 2) [nM] | remaining at 1 h [11] [%] | EC50 [12] [nM] | inhibition at 10 µM (CYP2D6) [%] | CC50 [13] [nM] | Activity (Dengue virus) | solubility [14] [µM] | Activity [15] | also measured
CCC(O)(CC)CCCCCCN1C[C@H](O)[C@@H](O)[C@H](O)[C@H]1CO | 104 | 0.6 | 315 (≈ 105 µg/mL) | > 500000 | 0.67 | 7.9 | 0.7 | 37 | 9.6 | 98 | 21 | Dose-dependent effect | 6500 | 99 | 6200 | 1.2 | > 500000 | Active | 315 (≈ 105 µg/mL) | Non-toxic | bioavailability [6]: 56%; inhibition at 10 µM (CYP3A4 [7]): 20.5%; inhibition (MDBK): Active
OC[C@@H]1[C@@H](O)[C@H](O)[C@@H](O)CN1CCCCCCOc1cc(F)ccc1F | 91 | 0.23 | 292 (≈ 110 µg/mL) | > 500000 | 0.26 | 24.4 | 0.32 | 1.6 | 7.1 | 79 | 10.9 | Dose-dependent effect | 400 | 91 | 500 | 11.4 | > 500000 | Active | 296 (≈ 111 µg/mL) | Non-toxic | Activity (Rattus norvegicus [16]): Non-toxic; Vd [17]: 3.1 L/kg; Vd (Rattus norvegicus [18]): 17.2 L/kg; inhibition at 10 µM (CYP3A4 [7]): -1.9%; half-life [19]: 1.44 h; Activity (Rattus norvegicus [20]): Toxic; inhibition (MDBK): Active; Activity (Rattus norvegicus [21]): Non-toxic; Activity (Rattus norvegicus [22]): Toxic; Tmax (in vivo): 4.2 h
OC[C@@H]1[C@@H](O)[C@H](O)[C@@H](O)CN1CCCCCCOC1CCCCC1 |  |  |  | > 500000 |  |  |  |  |  |  |  |  | 1600 |  | 400 |  | 480000 |  |  |  | Ratio CC50/EC50 [23]: 1200; Ratio CC50/EC50 [24]: >312; inhibition (MDBK): Active
CCCOc1cccc(CCCN2C[C@H](O)[C@@H](O)[C@H](O)[C@H]2CO)c1 | 87 | 0.4 | 288 (≈ 97.8 µg/mL) | > 500000 | 0.32 | 15.9 | 0.43 | 2.8 | 10.5 | 97 | 8.6 | Dose-dependent effect | 300 | 99 | 1200 | 11 | > 500000 | Active | 281 (≈ 95.4 µg/mL) | Non-toxic | inhibition at 10 µM (CYP3A4 [7]): 0.7%; inhibition (MDBK): Active
OC[C@@H]1[C@@H](O)[C@H](O)[C@@H](O)CN1CCCCCCOC1CCCCCC1 | 92 | 0.15 | 295 (≈ 106 µg/mL) | > 500000 | 0.29 | 9 | 0.35 | -4.9 | 5 | 90 | 21.2 | Dose-dependent effect | 500 | 89 | 1400 | 2.5 | > 500000 | Active | 286 (≈ 103 µg/mL) | Non-toxic | inhibition (INH) (Cytochrome P450 3A4): 3.1%
OC[C@@H]1[C@@H](O)[C@H](O)[C@@H](O)CN1CCCCCCOCc1ccccc1 | 97 | 0.47 | 288 (≈ 102 µg/mL) | > 500000 | 0.48 | 17.3 | 0.51 | 14.2 | 10.7 | 91 | 6.6 | Dose-dependent effect | 400 | 104 | 1500 | 9.1 | > 500000 | Active | 282 (≈ 99.7 µg/mL) | Non-toxic | inhibition (INH) (Cytochrome P450 3A4): 3.3%
